# How the values were obtained:
# [1] = molecular target: Neuronal acetylcholine receptor subunit alpha-7 (Rattus norvegicus, UniProt Q05941); assay: Binding affinity at rat brain Nicotinic acetylcholine receptor alpha7
# [2] = Ratio of Ki (binding affinity) relative to activation potency
# [3] = molecular target: Neuronal acetylcholine receptor subunit alpha-7 (Rattus norvegicus) (UniProt Q05941); assay: Compound was tested for its potency at Nicotinic acetylcholine receptor alpha-7 relative to that of Nicotinic acetylcholine receptor alpha4-beta2
# [4] = Compound was tested for its potency at Nicotinic acetylcholine receptor alpha3-beta4 relative to that of Nicotinic acetylcholine receptor alpha4-beta2
# [5] = molecular target: T1, Neuronal acetylcholine receptor; alpha3/beta4 (Rattus norvegicus, UniProt P04757+P12392); assay: Binding affinity at rat brain Nicotinic acetylcholine receptor alpha3-beta4
# [6] = molecular target: Neuronal acetylcholine receptor; alpha4/beta2 (Rattus norvegicus, UniProt P09483+P12390); assay: Binding affinity at rat brain Nicotinic acetylcholine receptor alpha4-beta2
# In short: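 Rat brain P2 membranes (250 μg protein) competed against 10 nM (–)-[3H]nicotine, 30 min room temperature then 1 h at 4 °C; filtration. Nonspecific binding with 1 mM (–)-nicotine.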
# [7] = molecular target: T1, Neuronal acetylcholine receptor; alpha3/beta4; assay: Activation potency at Nicotinic acetylcholine receptor alpha3beta4, expressed as concentration required to achieve a half maximal activation; type: protein-complex assay
# In short: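 Rat α3β4 nAChR stably expressed in L cells, induced 7–10 days with 1 μM dexamethasone; cells loaded with 5 μM fluo-3 (1 h, room temperature, dark). Agonist given in high-calcium buffer (75 mM CaCl2, pH 7.4), fluorescence followed 16 s.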
# T1 sequence (P04757 whole entry): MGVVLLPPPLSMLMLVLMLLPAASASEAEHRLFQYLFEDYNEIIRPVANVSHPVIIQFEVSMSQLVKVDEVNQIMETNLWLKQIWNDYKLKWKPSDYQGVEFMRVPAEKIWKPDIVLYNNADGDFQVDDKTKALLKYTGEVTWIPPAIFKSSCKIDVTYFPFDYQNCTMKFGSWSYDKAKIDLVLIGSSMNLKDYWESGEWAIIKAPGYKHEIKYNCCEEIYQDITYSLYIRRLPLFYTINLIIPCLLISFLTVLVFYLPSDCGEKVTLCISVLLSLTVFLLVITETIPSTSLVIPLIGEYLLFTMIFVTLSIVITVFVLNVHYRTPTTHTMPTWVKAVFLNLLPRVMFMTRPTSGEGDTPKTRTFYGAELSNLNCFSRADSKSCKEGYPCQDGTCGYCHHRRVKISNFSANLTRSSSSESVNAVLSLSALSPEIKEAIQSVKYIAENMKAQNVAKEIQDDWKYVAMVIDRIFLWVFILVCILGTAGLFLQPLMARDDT
# T1 sequence (P12392 whole entry): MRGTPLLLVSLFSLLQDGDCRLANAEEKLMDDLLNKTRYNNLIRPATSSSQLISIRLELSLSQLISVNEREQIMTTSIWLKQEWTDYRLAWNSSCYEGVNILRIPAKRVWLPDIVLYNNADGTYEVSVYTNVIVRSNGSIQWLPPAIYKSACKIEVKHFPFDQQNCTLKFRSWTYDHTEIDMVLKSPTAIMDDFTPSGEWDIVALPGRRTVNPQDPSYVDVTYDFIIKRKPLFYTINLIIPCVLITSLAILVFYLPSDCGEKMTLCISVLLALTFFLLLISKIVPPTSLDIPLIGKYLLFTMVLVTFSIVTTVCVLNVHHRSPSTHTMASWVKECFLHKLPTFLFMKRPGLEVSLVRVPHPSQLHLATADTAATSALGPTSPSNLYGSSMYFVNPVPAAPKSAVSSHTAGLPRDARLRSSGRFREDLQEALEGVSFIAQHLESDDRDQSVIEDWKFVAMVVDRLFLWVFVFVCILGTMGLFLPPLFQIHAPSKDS
# Chain of Neuronal acetylcholine receptor; alpha4/beta2 (P09483 whole entry): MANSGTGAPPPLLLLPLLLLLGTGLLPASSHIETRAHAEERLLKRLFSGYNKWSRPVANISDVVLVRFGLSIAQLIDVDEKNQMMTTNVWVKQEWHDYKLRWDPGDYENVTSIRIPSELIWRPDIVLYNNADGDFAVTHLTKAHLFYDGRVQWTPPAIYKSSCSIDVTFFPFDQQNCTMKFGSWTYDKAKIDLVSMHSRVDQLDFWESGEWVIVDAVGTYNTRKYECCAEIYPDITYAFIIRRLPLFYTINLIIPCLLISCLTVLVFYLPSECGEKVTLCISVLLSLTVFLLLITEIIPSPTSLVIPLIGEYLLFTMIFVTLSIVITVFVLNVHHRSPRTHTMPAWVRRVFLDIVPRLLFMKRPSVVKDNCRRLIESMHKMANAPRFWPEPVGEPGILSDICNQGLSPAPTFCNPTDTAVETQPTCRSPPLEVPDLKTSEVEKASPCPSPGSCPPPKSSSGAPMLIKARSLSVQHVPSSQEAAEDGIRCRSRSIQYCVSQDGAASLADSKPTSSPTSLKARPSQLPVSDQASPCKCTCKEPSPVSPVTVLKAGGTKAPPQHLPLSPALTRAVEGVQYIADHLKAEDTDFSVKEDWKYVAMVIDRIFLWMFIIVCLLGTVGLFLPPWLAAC
# Chain of Neuronal acetylcholine receptor; alpha4/beta2 (P12390 whole entry): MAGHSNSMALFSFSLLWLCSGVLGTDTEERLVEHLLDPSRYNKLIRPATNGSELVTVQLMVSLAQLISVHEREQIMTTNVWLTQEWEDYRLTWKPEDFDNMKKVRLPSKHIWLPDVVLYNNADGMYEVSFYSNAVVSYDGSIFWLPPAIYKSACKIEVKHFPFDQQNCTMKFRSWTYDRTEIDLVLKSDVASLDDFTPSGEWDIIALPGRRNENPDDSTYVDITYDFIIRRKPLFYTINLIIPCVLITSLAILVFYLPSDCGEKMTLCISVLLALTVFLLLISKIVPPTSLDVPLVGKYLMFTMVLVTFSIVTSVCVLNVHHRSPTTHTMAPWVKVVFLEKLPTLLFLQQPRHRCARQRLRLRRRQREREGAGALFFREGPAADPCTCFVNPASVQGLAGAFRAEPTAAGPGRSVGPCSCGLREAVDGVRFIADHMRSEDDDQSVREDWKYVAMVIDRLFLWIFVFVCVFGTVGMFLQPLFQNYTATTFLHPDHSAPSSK
# Chain of Neuronal acetylcholine receptor subunit alpha-7 (Q05941 whole entry): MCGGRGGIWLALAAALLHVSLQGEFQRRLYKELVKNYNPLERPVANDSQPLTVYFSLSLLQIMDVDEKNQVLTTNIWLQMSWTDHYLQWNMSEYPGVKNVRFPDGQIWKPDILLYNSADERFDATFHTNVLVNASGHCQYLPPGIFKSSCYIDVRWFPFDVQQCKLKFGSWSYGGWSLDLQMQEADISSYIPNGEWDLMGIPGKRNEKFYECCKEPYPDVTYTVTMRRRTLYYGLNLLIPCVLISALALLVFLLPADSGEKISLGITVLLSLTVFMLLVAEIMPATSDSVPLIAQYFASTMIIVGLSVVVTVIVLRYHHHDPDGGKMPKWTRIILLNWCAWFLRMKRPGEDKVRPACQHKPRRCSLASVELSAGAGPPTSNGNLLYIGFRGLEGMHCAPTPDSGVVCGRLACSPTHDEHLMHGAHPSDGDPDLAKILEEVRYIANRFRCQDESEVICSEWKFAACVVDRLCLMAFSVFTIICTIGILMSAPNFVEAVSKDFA
# Chain of Neuronal acetylcholine receptor subunit alpha-7 (Rattus norvegicus) (Q05941 whole entry): as above
Compound,Ki [1] [nM],Ratio [2],Affinity ratio [3],Affinity ratio [4],Ki [5] [nM],Ki [6] [nM],EC50 [7] [nM]
C1=C(c2cccnn2)C2CC[C@H](CC1)N2,68.4,14,118,20,306,2.6,4190
C1=C(c2ccncc2)C2CC[C@H](CC1)N2,> 50000,–,–,2,22000,11000,> 100000
Clc1ccc(C2=CCCC3CCC2N3)cn1 (racemic),2760,–,–,–,–,–,–
C1=C(c2cccnc2)C2CC[C@H](CC1)N2,89,–,–,–,–,0.43,–
C1=C(c2cnccn2)C2CC[C@H](CC1)N2,5770,–,100,49,2850,58,> 100000
C1=C(c2ccccn2)C2CC[C@H](CC1)N2,47500,–,31,6.8,10500,–,> 100000
C1=C(c2cncnc2)C2CC[C@H](CC1)N2,1710,16,696,96,236,2.45,3890

# — ChEMBL document CHEMBL1135438, “Synthesis and pharmacological characterization of novel analogues of the nicotinic acetylcholine receptor agonist (+/-)-UB-165” (J Med Chem, 2002)
